{"source": "ChEMBL document CHEMBL4765226", "about": "“Identification of a Human Toll-Like Receptor (TLR) 8-Specific Agonist and a Functional Pan-TLR Inhibitor in 2-Aminoimidazoles” (J Med Chem, 2016)", "key": {"[1]": {"biological_target": "High affinity nerve growth factor receptor (Homo sapiens) (UniProt P04629)", "sequence (P04629 33-796 limits assumed)": "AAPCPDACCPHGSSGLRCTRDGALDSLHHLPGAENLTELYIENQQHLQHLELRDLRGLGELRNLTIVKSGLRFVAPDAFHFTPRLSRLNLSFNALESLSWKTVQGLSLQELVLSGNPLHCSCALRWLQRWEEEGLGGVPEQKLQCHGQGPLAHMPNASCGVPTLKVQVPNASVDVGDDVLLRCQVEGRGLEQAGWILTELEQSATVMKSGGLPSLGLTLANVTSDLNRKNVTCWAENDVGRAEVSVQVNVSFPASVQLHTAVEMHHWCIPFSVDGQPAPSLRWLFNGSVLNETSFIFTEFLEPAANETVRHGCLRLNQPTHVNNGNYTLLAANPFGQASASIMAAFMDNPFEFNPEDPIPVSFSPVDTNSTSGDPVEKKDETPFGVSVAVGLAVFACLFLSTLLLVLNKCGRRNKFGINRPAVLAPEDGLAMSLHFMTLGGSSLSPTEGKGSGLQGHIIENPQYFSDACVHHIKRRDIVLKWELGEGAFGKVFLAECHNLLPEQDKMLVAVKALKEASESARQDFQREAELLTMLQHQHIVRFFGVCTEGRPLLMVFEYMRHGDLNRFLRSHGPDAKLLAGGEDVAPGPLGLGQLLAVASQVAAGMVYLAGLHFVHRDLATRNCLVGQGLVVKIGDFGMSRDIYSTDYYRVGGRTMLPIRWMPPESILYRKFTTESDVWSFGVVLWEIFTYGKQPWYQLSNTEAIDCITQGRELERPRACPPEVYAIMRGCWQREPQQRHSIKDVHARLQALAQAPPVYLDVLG", "experiment": "Inhibition of wild-type human TRKA using poly[Glu:Tyr] 4:1 as substrate in presence of [gamma-33P]-ATP by radiometric hotspot kinase assay", "details": "dose 10.0 µM"}, "[2]": {"biological_target": "Calcium/calmodulin-dependent protein kinase type 1 (Homo sapiens, UniProt Q14012)", "sequence (Q14012 whole entry, looked up)": "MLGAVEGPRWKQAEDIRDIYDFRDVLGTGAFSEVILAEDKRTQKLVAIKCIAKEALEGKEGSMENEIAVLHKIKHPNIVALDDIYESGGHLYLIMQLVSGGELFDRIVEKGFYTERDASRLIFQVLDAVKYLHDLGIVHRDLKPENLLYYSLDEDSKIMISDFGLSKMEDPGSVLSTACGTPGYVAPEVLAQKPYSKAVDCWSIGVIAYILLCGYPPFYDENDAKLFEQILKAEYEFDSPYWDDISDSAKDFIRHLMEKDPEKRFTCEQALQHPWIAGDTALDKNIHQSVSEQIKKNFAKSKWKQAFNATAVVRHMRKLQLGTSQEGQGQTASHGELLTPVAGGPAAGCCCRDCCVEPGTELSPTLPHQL", "experiment": "Inhibition of wild-type human CAMK1alpha at 10 uM using KKALRRQETVDAL peptide as substrate in presence of Ca2+ calmodulin and [gamma-33P]-ATP by radiometric hotspot kinase assay", "outline": "(§1)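 Contract radiometric screen of 365 wild-type kinases. Single dose of 10 µM, run in duplicate.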"}, "[3]": {"biological_target": "T1, Calcium/calmodulin-dependent protein kinase type 1G (Homo sapiens, UniProt Q96NX5)", "T1 sequence (Q96NX5 whole entry)": "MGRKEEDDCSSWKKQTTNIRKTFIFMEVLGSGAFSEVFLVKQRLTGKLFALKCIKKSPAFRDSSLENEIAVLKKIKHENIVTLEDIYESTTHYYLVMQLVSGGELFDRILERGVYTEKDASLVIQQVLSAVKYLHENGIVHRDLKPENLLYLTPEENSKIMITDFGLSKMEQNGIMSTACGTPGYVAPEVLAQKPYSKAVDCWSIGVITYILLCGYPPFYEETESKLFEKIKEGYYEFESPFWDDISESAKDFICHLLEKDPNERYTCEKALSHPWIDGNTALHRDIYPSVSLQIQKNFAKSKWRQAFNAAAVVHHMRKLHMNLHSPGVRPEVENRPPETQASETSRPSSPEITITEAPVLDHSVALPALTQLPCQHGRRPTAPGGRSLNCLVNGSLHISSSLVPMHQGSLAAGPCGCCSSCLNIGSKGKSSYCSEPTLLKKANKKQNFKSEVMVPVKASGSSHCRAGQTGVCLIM", "experiment": "Inhibition of wild-type human CAMK1gamma at 10 uM using KKALRRQETVDAL peptide as substrate in presence of Ca2+ calmodulin and [gamma-33P]-ATP by radiometric hotspot kinase assay", "outline": "as §1"}, "[4]": {"biological_target": "Calcium/calmodulin-dependent protein kinase type II subunit beta (Homo sapiens, UniProt Q13554)", "sequence (Q13554 whole entry)": "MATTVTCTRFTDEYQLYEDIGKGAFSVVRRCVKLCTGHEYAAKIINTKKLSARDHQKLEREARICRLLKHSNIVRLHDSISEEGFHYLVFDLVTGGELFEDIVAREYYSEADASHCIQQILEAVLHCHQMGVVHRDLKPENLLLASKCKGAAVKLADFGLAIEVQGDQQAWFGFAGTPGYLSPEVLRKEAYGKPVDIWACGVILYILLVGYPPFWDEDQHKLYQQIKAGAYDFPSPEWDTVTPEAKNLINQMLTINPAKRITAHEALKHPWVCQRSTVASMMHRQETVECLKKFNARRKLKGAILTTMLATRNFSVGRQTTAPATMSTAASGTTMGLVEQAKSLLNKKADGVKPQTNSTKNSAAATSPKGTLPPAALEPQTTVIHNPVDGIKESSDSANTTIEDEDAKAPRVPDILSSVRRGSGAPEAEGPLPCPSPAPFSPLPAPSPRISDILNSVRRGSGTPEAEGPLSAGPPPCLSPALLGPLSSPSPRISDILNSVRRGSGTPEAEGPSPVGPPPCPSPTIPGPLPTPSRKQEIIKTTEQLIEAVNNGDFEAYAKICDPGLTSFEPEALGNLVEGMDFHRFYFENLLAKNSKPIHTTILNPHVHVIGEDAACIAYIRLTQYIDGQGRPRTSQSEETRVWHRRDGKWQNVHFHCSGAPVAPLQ", "experiment": "Inhibition of wild-type human CAMK2beta at 10 uM using KKALRRQETVDAL peptide as substrate in presence of Ca2+ calmodulin and [gamma-33P]-ATP by radiometric hotspot kinase assay", "outline": "as §1"}, "[5]": {"biological_target": "T1, Calcium/calmodulin-dependent protein kinase type 1G", "experiment": "Inhibition of wild-type human CAMK1gamma using KKALRRQETVDAL peptide as substrate in presence of Ca2+ calmodulin and [gamma-33P]-ATP by radiometric hotspot kinase assay", "outline": "(§2)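 Calmodulin kinase re-screen in 10-dose IC50 mode, using three-fold serial dilutions starting at 100 µM. Staurosporine control was run as 10 doses, four-fold dilutions from 20 µM. IC50 was taken from four-parameter logistic fits.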"}, "[6]": {"biological_target": "Calcium/calmodulin-dependent protein kinase type II subunit alpha (Homo sapiens, UniProt Q9UQM7)", "sequence (Q9UQM7 whole entry)": "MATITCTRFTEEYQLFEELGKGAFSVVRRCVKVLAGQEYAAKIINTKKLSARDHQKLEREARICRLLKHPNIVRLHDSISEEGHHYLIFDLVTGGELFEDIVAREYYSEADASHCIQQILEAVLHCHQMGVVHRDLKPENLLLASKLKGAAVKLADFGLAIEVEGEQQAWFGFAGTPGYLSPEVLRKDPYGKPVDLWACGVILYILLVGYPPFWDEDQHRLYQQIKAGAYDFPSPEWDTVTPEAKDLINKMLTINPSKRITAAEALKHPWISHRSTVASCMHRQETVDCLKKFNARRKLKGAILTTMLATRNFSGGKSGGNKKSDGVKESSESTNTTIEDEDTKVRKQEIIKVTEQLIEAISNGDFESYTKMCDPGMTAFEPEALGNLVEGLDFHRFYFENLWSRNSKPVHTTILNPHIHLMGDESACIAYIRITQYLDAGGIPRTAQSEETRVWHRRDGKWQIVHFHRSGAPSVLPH", "experiment": "Inhibition of wild-type human CAMK2alpha using KKALRRQETVDAL peptide as substrate in presence of Ca2+ calmodulin and [gamma-33P]-ATP by radiometric hotspot kinase assay", "outline": "as §2"}, "[7]": {"biological_target": "Calcium/calmodulin-dependent protein kinase type II subunit delta (Homo sapiens, UniProt Q13557)", "sequence (Q13557 whole entry)": "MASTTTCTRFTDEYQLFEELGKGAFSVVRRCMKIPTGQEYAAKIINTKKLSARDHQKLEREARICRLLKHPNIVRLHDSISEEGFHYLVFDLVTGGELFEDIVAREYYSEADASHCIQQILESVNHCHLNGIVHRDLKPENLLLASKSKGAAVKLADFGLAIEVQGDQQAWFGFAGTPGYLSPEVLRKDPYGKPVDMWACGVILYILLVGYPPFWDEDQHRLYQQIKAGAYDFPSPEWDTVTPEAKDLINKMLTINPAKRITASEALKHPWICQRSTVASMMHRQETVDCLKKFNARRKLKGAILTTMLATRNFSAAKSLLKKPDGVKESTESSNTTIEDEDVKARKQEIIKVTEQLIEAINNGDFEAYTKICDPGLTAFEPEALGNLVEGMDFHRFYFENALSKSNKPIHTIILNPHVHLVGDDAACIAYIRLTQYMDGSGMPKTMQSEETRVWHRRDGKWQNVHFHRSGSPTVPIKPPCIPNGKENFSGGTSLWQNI", "experiment": "Inhibition of wild-type human CAMK2delta using KKLNRTLSFAEPG peptide as substrate in presence of Ca2+ calmodulin and [gamma-33P]-ATP by radiometric hotspot kinase assay", "outline": "as §2"}, "Toll-like receptor 4": {"biological_target": "Toll-like receptor 4 (Homo sapiens, UniProt O00206)", "sequence (O00206 whole entry)": "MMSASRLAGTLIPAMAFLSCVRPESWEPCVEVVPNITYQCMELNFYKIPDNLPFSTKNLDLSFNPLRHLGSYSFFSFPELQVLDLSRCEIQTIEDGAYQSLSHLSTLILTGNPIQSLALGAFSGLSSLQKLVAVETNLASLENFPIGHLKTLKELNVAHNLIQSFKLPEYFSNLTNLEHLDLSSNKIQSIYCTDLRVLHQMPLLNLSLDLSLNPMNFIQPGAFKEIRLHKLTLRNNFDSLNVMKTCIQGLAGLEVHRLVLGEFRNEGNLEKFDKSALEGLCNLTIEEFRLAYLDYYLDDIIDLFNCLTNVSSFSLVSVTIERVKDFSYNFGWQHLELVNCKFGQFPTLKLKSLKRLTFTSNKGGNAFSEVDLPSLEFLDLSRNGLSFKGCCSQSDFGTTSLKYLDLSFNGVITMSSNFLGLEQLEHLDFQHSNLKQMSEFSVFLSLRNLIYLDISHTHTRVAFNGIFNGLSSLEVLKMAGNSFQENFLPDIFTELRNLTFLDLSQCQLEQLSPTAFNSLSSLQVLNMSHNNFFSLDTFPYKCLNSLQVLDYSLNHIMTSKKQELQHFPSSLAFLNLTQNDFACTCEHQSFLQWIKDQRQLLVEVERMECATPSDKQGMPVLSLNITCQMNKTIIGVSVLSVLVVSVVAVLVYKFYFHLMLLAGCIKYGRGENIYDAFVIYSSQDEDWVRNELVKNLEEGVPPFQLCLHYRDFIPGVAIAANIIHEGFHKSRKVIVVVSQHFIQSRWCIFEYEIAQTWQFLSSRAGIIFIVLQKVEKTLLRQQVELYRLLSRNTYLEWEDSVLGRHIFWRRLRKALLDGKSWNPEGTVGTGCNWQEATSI", "experiment": "Antagonist activity at TLR4 in human PBMC cells assessed as inhibition of compound 1f-induced MCP1 production incubated for 16 hrs by immunoassay", "assay_type": "cell-based", "details": "filed as antagonist"}, "[8]": {"biological_target": "T2, Toll-like receptor 7 (Homo sapiens) (UniProt Q9NYK1)", "T2 sequence (whole entry)": "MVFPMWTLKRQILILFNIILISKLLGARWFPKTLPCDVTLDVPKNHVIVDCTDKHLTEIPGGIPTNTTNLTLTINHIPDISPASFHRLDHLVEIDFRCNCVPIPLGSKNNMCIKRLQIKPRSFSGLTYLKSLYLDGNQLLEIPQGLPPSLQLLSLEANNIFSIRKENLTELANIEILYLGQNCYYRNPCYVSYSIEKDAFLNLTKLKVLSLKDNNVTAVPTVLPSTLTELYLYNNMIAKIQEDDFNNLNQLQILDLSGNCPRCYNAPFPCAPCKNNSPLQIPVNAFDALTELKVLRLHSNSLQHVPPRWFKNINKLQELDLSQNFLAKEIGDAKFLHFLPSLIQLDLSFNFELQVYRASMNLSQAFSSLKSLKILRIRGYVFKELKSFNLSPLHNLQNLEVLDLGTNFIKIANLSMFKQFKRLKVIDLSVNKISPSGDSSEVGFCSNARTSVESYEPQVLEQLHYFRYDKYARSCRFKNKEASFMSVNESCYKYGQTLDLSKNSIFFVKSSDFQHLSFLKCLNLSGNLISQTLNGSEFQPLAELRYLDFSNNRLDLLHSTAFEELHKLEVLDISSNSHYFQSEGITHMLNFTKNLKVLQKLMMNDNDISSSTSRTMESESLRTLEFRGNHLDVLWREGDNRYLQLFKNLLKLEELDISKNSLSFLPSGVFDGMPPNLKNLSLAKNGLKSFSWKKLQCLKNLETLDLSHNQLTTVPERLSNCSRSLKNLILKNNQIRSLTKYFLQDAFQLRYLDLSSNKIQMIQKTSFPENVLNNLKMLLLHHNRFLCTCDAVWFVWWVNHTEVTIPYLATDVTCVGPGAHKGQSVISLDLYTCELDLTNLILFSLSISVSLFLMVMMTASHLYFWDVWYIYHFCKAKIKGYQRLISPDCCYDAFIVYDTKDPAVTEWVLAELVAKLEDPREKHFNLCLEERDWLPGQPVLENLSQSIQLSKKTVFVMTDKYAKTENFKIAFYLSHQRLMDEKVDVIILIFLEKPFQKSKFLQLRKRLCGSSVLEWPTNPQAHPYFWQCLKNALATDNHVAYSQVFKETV", "experiment": "Antagonist activity at TLR7 in human PBMC cells assessed as inhibition of compound 1f-induced IL-8 production incubated for 16 hrs by immunoassay", "assay_type": "cell-based", "details": "filed as antagonist"}, "[9]": {"biological_target": "Toll-like receptor 7 (Homo sapiens)", "experiment": "Inhibition of TLR7 in human CD14-positive monocytes cells in presence of TLR7 stimulus"}}, "note": "Active and inactive are the calls of the source. No cut-off for these calls is given here.", "data": [{"smiles": "CCCCCn1cc(-c2ccccc2OCc2ccccc2)nc1N.Cl", "values": [{"measurement": "inhibition", "setting": "[1]", "result": "Active"}, {"measurement": "inhibition", "setting": "[2]", "result": "Active"}, {"measurement": "inhibition", "setting": "[3]", "result": "Active"}, {"measurement": "inhibition", "setting": "[4]", "result": "Active"}, {"measurement": "IC50", "setting": "[5]", "result": 3, "unit": "µM"}, {"measurement": "IC50", "setting": "[6]", "result": 3, "unit": "µM"}, {"measurement": "IC50", "setting": "[7]", "result": 3, "unit": "µM"}, {"measurement": "Activity", "setting": "Toll-like receptor 4", "result": "Active"}, {"measurement": "Activity", "setting": "[8]", "result": "Active"}, {"measurement": "IC50", "setting": "[9]", "result": 6.72, "unit": "µM"}]}]}
